# Test results from ChEMBL document CHEMBL4270489, “Synthesis and in vitro and in vivo antitumour activity study of 11-hydroxyl esterified bergenin/cinnamic acid hybrids” (Eur J Med Chem, 2017).
# The source made the active and inactive calls. The rule behind the calls is not given here.
# How the values were obtained:
# MCF7 = assay: Antiproliferative activity against human MCF7 cells incubated for 48 to 72 hrs by MTT assay; format: functional, cell-based
# Method in brief: (§1)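 MTT assay. Cells were grown in DMEM with 10% heat-inactivated FBS at 37°C under 5% CO₂. They were seeded at 5000/well in 5% FBS DMEM for 24 h, then given compound in DMSO at 0.1, 1, 10 and 100 µmol/L for 72 h (the table footnote says 48 h). MTT was added for 4 h, formazan was dissolved in DMSO and read at 570 nm. IC₅₀ was from ≥3 independent runs; >100 μM was given if 50% inhibition was not reached.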
# SGC-7901 = assay: Antiproliferative activity against human SGC7901 cells incubated for 48 to 72 hrs by MTT assay; format: functional, cell-based; method in brief: as §1
# A549 = assay: Antiproliferative activity against human A549 cells incubated for 48 to 72 hrs by MTT assay; format: functional, cell-based; method in brief: as §1
# HepG2 [1] = assay: Antiproliferative activity against human HepG2 cells incubated for 48 to 72 hrs by MTT assay; format: functional, cell-based; method in brief: as §1
# PC-3 = assay: Antiproliferative activity against human PC3 cells incubated for 48 to 72 hrs by MTT assay; format: functional, cell-based; method in brief: as §1
# Mus musculus [2] = assay: Toxicity in Swiss mouse xenografted with […] assessed as effect on spleen index at 15 to 30 mg/kg, ip dosed every day for 14 days; format: organism-based; conditions: in vivo, 336 h
# Method in brief: (§2)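 Female Swiss mice (20-22 g) bearing subcutaneous […] (3×10⁶ cells, right flank) were dosed intraperitoneally daily with saline, 15 or 30 mg/kg, or 5-FU 20 mg/kg (n = 6) and killed on day 14. Body weight was recorded daily. Thymus and spleen indexes were calculated as organ weight divided by final body weight. Mean ± S.E.M.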
# Heps (mouse) [3] = assay: Antitumour activity against murine HepS cells xenografted in Swiss mouse assessed as reduction in tumor weight at 15 to 30 mg/kg, ip dosed every day for 14 days
# HepG2 [4] = assay: Induction of apoptosis in human HepG2 cells assessed as reduction in pro-caspase-3 protein expression at 1 to 8 umol/L incubated for 12 to 48 hrs by Western blot analysis; format: functional, cell-based
# Method in brief: (§3)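 Western blot. HepG2 cells were seeded at 5×10⁵/well with compound in 10% FBS at 37°C: 1, 2, 4 or 8 μM for 24 h, or 4 μmol/L over a time course. The vehicle was 0.5% DMSO. Cleared lysates were quantified by BCA and run on 10% SDS-PAGE, then transferred to PVDF. Membranes were blocked in 5% milk/TBST with primary antibodies at 1:2000 at 4°C, HRP secondary at 1:2000 for 2 h, and ECL detection. GAPDH served as loading control.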
# Mus musculus [5] = assay: Toxicity in Swiss mouse xenografted with […] assessed as increase in body weight at 15 mg/kg, ip dosed every day for 14 days; format: organism-based; conditions: in vivo, 336 h; method in brief: as §2
# HepG2 [6] = assay: Induction of cell cycle arrest in human HepG2 cells assessed as accumulation at G2/M phase at 2 umol/L incubated for 24 hrs by propidium iodide staining based flow cytometry (reference value: 10.41%); format: functional
# Heps (mouse) [7] = assay: Antitumour activity against murine HepS cells xenografted in Swiss mouse assessed as inhibition of tumor growth at 15 mg/kg, ip dosed every day for 14 days; conditions: 336 h, read-out: TGI
# HepG2 [8] = assay: Induction of apoptosis in human HepG2 cells assessed as reduction in pro-caspase-9 protein expression at 1 to 8 umol/L incubated for 12 to 48 hrs by Western blot analysis; format: functional, cell-based; method in brief: as §3
# HepG2 [9] = assay: Induction of apoptosis in human HepG2 cells assessed as reduction in Bcl-XL protein expression at 1 to 8 umol/L incubated for 12 to 48 hrs by Western blot analysis; format: functional, cell-based; method in brief: as §3
# HepG2 [10] = assay: Induction of apoptosis in human HepG2 cells assessed as reduction in Akt protein expression at 1 to 8 umol/L incubated for 12 to 48 hrs by Western blot analysis; format: functional, cell-based; method in brief: as §3
# HepG2 [11] = assay: Induction of cell cycle arrest in human HepG2 cells assessed as accumulation at G0/G1 phase at 2 umol/L incubated for 12 hrs by propidium iodide staining based flow cytometry (reference value: 64.31%); format: functional
# HepG2 [12] = assay: Induction of apoptosis in human HepG2 cells at 2 umol/L incubated for 24 hrs by Annexin V-FITC/propidium iodide staining based flow cytometry (reference value: 1.96%); format: functional
# HepG2 [13] = assay: Induction of apoptosis in human HepG2 cells at 1 umol/L incubated for 24 hrs by Annexin V-FITC/propidium iodide staining based flow cytometry (reference value: 1.96%); format: functional
# HepG2 [14] = assay: Induction of cell cycle arrest in human HepG2 cells assessed as accumulation at S phase at 2 umol/L incubated for 24 hrs by propidium iodide staining based flow cytometry (reference value: 25.28%); format: functional
# HepG2 [15] = assay: Induction of apoptosis in human HepG2 cells assessed as increase in Bax protein expression by Western blot analysis; format: functional, cell-based; method in brief: as §3
# Heps (mouse) [16] = assay: Antitumour activity against murine HepS cells xenografted in Swiss mouse assessed as inhibition of tumor growth at 30 mg/kg, ip dosed every day for 14 days; conditions: 336 h, read-out: TGI
# HepG2 [17] = assay: Induction of apoptosis in human HepG2 cells at 4 umol/L incubated for 24 hrs by Annexin V-FITC/propidium iodide staining based flow cytometry (reference value: 1.96%); format: functional
# HepG2 [18] = assay: Induction of apoptosis in human HepG2 cells assessed as reduction in Bcl2 protein expression at 1 to 8 umol/L incubated for 12 to 48 hrs by Western blot analysis; format: functional, cell-based; method in brief: as §3
# Mus musculus [19] = assay: Toxicity in Swiss mouse xenografted with […] assessed as effect on thymus index at 15 to 30 mg/kg, ip dosed every day for 14 days; format: organism-based; conditions: in vivo, 336 h; method in brief: as §2
# HepG2 [20] = assay: Induction of cell cycle arrest in human HepG2 cells assessed as accumulation at G0/G1 phase at 2 umol/L incubated for 24 hrs by propidium iodide staining based flow cytometry (reference value: 64.31%); format: functional
# HepG2 [21] = assay: Induction of cell cycle arrest in human HepG2 cells assessed as accumulation at S phase at 2 umol/L incubated for 12 hrs by propidium iodide staining based flow cytometry (reference value: 25.28%); format: functional
# HepG2 [22] = assay: Induction of apoptosis in human HepG2 cells assessed as reduction in Bcl-XL protein expression by Western blot analysis; format: functional, cell-based; method in brief: as §3
# Heps (mouse) [23] = assay: Antitumour activity against murine HepS cells xenografted in Swiss mouse assessed as reduction in tumor size at 15 to 30 mg/kg, ip dosed every day for 14 days
# HepG2 [24] = assay: Induction of apoptosis in human HepG2 cells assessed as increase in p53 protein expression at 1 to 8 umol/L incubated for 12 to 48 hrs by Western blot analysis
# HepG2 [25] = assay: Induction of apoptosis in human HepG2 cells assessed as reduction in Bcl2 protein expression by Western blot analysis; format: functional, cell-based; method in brief: as §3
# HepG2 [26] = assay: Induction of cell cycle arrest in human HepG2 cells assessed as accumulation at G2/M phase at 2 umol/L incubated for 12 hrs by propidium iodide staining based flow cytometry (reference value: 10.41%); format: functional
# HepG2 [27] = assay: Induction of apoptosis in human HepG2 cells incubated for 24 hrs by Annexin V-FITC/propidium iodide staining based flow cytometry (reference value: 1.96%); format: functional, cell-based
structure (smiles),measurement,setting,value
COc1c(O)cc2c(c1O)[C@@H]1O[C@H](CO)[C@@H](O)[C@H](O)[C@H]1OC2=O [BERGENIN],IC50,MCF7,> 100 µM
same,IC50,SGC-7901,23.6 µM
same,IC50,A549,77.3 µM
same,IC50,HepG2 [1],34.6 µM
same,IC50,PC-3,> 100 µM
COc1c(O)cc2c(c1O)[C@@H]1O[C@H](COC(=O)/C=C/c3ccc(F)cc3)[C@@H](O)[C@H](O)[C@H]1OC2=O,IC50,MCF7,35.8 µM
same,IC50,SGC-7901,> 100 µM
same,IC50,A549,> 100 µM
same,IC50,HepG2 [1],17.2 µM
same,IC50,PC-3,22.9 µM
COc1c(O)cc2c(c1O)[C@@H]1O[C@H](COC(=O)/C=C/c3ccc(C#N)cc3)[C@@H](O)[C@H](O)[C@H]1OC2=O,IC50,MCF7,7.34 µM
same,Activity,Mus musculus [2],Non-Toxic
same,Activity,Heps (mouse) [3],Dose-dependent effect
same,Activity,HepG2 [4],Active
same,Activity,Mus musculus [5],Non-Toxic
same,IC50,SGC-7901,8.32 µM
same,IC50,A549,10.7 µM
same,Activity,HepG2 [6],28.93%
same,IC50,HepG2 [1],5.23 µM
same,inhibition in vivo at 15 mg/kg,Heps (mouse) [7],45.4%
same,Activity,HepG2 [8],Active
same,Activity,HepG2 [9],Active
same,Activity,HepG2 [10],Active
same,Activity,HepG2 [11],57.64%
same,Activity,HepG2 [12],10.68%
same,Activity,HepG2 [13],5.58%
same,Activity,HepG2 [14],19.92%
same,Activity,HepG2 [15],Dose-dependent effect
same,inhibition in vivo at 30 mg/kg,Heps (mouse) [16],61%
same,Activity,HepG2 [17],20.68%
same,IC50,PC-3,27 µM
same,Activity,HepG2 [18],Active
same,Activity,Mus musculus [19],Non-Toxic
same,Activity,HepG2 [20],51.15%
same,Activity,HepG2 [21],28.43%
same,Activity,HepG2 [22],Dose-dependent effect
same,Activity,Heps (mouse) [23],Dose-dependent effect
same,Activity,HepG2 [24],Active
same,Activity,HepG2 [25],Dose-dependent effect
same,Activity,HepG2 [26],13.93%
same,Activity,HepG2 [27],Dose-dependent effect
COc1c(O)cc2c(c1O)[C@@H]1O[C@H](COC(=O)/C=C/c3cc(F)cc(F)c3)[C@@H](O)[C@H](O)[C@H]1OC2=O,IC50,MCF7,72.1 µM
same,IC50,SGC-7901,> 100 µM
same,IC50,A549,28.4 µM
same,IC50,HepG2 [1],> 100 µM
same,IC50,PC-3,46.2 µM
COc1c(O)cc2c(c1O)[C@@H]1O[C@H](COC(=O)/C=C/c3ccc(Cl)cc3)[C@@H](O)[C@H](O)[C@H]1OC2=O,IC50,MCF7,> 100 µM
same,IC50,SGC-7901,> 100 µM
same,IC50,A549,> 100 µM
same,IC50,HepG2 [1],> 100 µM
same,IC50,PC-3,86.5 µM
COc1c(O)cc2c(c1O)[C@@H]1O[C@H](COC(=O)/C=C/c3ccc(Cl)c(Cl)c3)[C@@H](O)[C@H](O)[C@H]1OC2=O,IC50,MCF7,> 100 µM
same,IC50,SGC-7901,> 100 µM
same,IC50,A549,63.2 µM
same,IC50,HepG2 [1],> 100 µM
same,IC50,PC-3,> 100 µM
COc1c(O)cc2c(c1O)[C@@H]1O[C@H](COC(=O)/C=C/c3ccccc3)[C@@H](O)[C@H](O)[C@H]1OC2=O,IC50,MCF7,> 100 µM
same,IC50,SGC-7901,9.67 µM
same,IC50,A549,56.9 µM
same,IC50,HepG2 [1],18.5 µM
same,IC50,PC-3,13.5 µM
COc1ccc(/C=C/C(=O)OC[C@H]2O[C@H]3c4c(cc(O)c(OC)c4O)C(=O)O[C@@H]3[C@@H](O)[C@@H]2O)cc1OC,IC50,MCF7,> 100 µM
same,IC50,SGC-7901,58.9 µM
same,IC50,A549,> 100 µM
same,IC50,HepG2 [1],86.1 µM
same,IC50,PC-3,> 100 µM
